Where “and” joins values, the source holds several entries; their conditions need not be identical. Equal values may be shown once. Blank lines part the entries; values can stand above or below the compound they belong to.
What was measured:
[1] = biological target: Estrogen receptor (Bos taurus) (UniProt Q9XSB5+P49884); experiment: Evaluated for relative binding affinity (RBA) for calf uterine estrogen receptor; type: protein assay
Summary of the method: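 Calf uterine cytosol (105000g supernatant; final protein 3 mg/mL) in Tris-EDTA-azide buffer pH 7.5. Incubated with 5 nM [³H]estradiol and competitor (10⁻⁹–10⁻⁴ M) for 18 h at 4 °C. Free ligand removed with dextran-coated charcoal, bound counted by scintillation. Nonspecific binding measured with 5 μM estradiol. RBA = estradiol/competitor molar ratio at 50% displacement ×100.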

[2] = biological target: T1, Estrogen receptor (Mus musculus) (UniProt O08537+P19785); experiment: Uterotrophic activity in mice as uterus dry weight (mg)/body weight (g) *100 at 1 ug; type: functional, tissue-based
T1 sequence (O08537 whole entry, looked up): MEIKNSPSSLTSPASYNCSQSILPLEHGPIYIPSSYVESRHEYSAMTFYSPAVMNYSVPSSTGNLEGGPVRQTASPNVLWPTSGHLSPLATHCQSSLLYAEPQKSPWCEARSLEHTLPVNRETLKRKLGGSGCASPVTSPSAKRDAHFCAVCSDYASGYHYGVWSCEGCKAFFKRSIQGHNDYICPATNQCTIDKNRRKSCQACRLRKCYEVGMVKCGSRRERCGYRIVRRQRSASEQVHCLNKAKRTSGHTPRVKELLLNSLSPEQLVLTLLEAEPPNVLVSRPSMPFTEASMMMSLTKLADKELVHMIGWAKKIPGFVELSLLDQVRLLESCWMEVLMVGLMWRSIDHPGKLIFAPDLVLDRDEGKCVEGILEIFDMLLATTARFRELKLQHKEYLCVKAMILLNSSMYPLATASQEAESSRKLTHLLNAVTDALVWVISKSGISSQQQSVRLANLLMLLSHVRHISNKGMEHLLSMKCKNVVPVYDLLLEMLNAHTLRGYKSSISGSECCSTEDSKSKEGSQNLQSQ
T1 sequence (P19785 whole entry, looked up): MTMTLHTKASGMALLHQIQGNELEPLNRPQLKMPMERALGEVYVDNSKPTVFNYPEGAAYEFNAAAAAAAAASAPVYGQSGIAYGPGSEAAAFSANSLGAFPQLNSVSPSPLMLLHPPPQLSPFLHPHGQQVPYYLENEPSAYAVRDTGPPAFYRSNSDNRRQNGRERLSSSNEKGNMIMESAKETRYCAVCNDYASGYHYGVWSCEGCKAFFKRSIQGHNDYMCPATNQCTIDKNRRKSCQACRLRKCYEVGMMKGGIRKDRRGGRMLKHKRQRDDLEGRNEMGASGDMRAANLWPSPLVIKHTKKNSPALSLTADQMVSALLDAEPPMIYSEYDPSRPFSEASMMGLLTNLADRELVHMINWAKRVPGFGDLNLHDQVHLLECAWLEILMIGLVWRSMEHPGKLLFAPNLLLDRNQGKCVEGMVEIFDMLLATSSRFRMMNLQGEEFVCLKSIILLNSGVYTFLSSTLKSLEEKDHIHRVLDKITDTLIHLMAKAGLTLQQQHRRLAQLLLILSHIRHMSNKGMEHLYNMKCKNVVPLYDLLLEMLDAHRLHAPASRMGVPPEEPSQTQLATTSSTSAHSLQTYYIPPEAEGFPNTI
Summary of the method: (§1)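 Immature 19-day-old female NMRI mice, 10 per group. Compound in olive oil injected sc on 3 consecutive days, dose per animal; vehicle-only controls, estrone as reference. Killed 24 h after last injection. Uteri fixed in Bouin solution, dried at 100 °C for 24 h. Value = uterine dry weight (mg)/body weight (g) ×100, mean of 10 animals ± SD.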

[3] = organism: Rattus norvegicus; experiment: Percentage progressive DMBA-induced mammary tumors in rats at 1 mg dose (experiment-1); type: functional
Summary of the method: (§2)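 Female Sprague–Dawley rats given a single 20 mg DMBA dose by gavage in 1 mL olive oil at 50 days old. Randomized once tumor area per animal exceeded 140 mm². Compound given sc in olive oil (1 mL/kg), dose per kg, once daily Monday–Thursday, double dose Friday. Tumor area from caliper measurement of two perpendicular axes, twice weekly. Significance by Wilcoxon–Mann–Whitney U test.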

[4] = organism: Rattus norvegicus; experiment: Change in DMBA-induced mammary tumor area in rats after 28 day therapy at 4 mg dose (experiment-1); type: functional; summary of the method: as §2
[5] = organism: Rattus norvegicus; experiment: Partial remission of DMBA-induced mammary tumors in rats at 4 mg dose; type: functional; summary of the method: as §2
[6] = organism: Rattus norvegicus; experiment: Percentage progressive DMBA-induced mammary tumors in rats at 4 mg dose (experiment-1); type: functional; summary of the method: as §2
[7] = biological target: T1, Estrogen receptor (Mus musculus); experiment: Uterotrophic activity in mice as uterus dry weight (mg)/body weight (g) *100 at 0.2 ug; type: functional, tissue-based; summary of the method: as §1
[8] = biological target: T1, Estrogen receptor (Mus musculus); experiment: Uterotrophic activity in mice as uterus dry weight (mg)/body weight (g) *100 at 5 ug; type: functional, tissue-based; summary of the method: as §1
[9] = organism: Rattus norvegicus; experiment: Complete remission of DMBA-induced mammary tumors in rats at 4 mg dose; type: functional; summary of the method: as §2
[10] = organism: Rattus norvegicus; experiment: Initial tumor number in DMBA-induced tumor bearing rats at 1 mg dose (experiment-1); type: functional; summary of the method: as §2
[11] = biological target: T1, Estrogen receptor (Mus musculus); experiment: Uterotrophic activity in mice as uterus dry weight (mg)/body weight (g) *100 at 25 ug; type: functional, tissue-based; summary of the method: as §1
[12] = organism: Rattus norvegicus; experiment: Complete remission of DMBA-induced mammary tumors in rats at 1 mg dose; type: functional; summary of the method: as §2
[13] = organism: Rattus norvegicus; experiment: Final tumor number in DMBA-induced tumor bearing rats at 1 mg dose (experiment-1); type: functional; summary of the method: as §2
[14] = biological target: T1, Estrogen receptor (Mus musculus); experiment: Uterotrophic activity in mice as uterus dry weight (mg)/body weight (g) *100 at 125 ug; type: functional, tissue-based; summary of the method: as §1
[15] = organism: Rattus norvegicus; experiment: Change in DMBA-induced mammary tumor area in rats after 28 day therapy at 1 mg dose (experiment-1); type: functional; summary of the method: as §2
[16] = organism: Rattus norvegicus; experiment: Partial remission of DMBA-induced mammary tumors in rats at 1 mg dose; type: functional; summary of the method: as §2
[17] = organism: Rattus norvegicus; experiment: Initial tumor number in DMBA-induced tumor bearing rats at 4 mg dose (experiment-1); type: functional; summary of the method: as §2
[18] = organism: Rattus norvegicus; experiment: Percentage static unchanged DMBA-induced mammary tumors in rats at 4 mg dose (experiment-1); type: functional; summary of the method: as §2
[19] = organism: Rattus norvegicus; experiment: Percentage static unchanged DMBA-induced mammary tumors in rats at 1 mg dose (experiment-1); type: functional; summary of the method: as §2
[20] = organism: Rattus norvegicus; experiment: Final tumor number in DMBA-induced tumor bearing rats at 4 mg dose (experiment-1); type: functional; summary of the method: as §2
[21] = organism: Rattus norvegicus; experiment: Change in DMBA-induced tumor area in rats after 28 day therapy at 1 mg dose (experiment-1); type: functional; summary of the method: as §2
[22] = organism: Rattus norvegicus; experiment: Final tumor number in DMBA-induced tumor bearing rats at 4 mg dose (experiment-2); type: functional; summary of the method: as §2
[23] = organism: Rattus norvegicus; experiment: (§3) Change in DMBA-induced mammary tumor area in rats after 28 day therapy at 4 mg dose (experiment-2); type: functional; summary of the method: as §2
[24] = organism: Rattus norvegicus; experiment: Initial tumor number in DMBA-induced tumor bearing rats at 4 mg dose (experiment-2); type: functional; summary of the method: as §2
[25] = organism: Rattus norvegicus; experiment: as §3; type: functional; summary of the method: as §2; remark: listed apart in the source
[26] = organism: Rattus norvegicus; experiment: Complete remission of DMBA-induced mammary tumors in rats at 3 mg dose; type: functional; summary of the method: as §2
[27] = organism: Rattus norvegicus; experiment: (§4) Change in DMBA-induced mammary tumor area in rats after 28 day therapy at 3 mg dose (experiment-1); type: functional; summary of the method: as §2
[28] = system: MCF7; experiment: Percentage [3H]thymidine incorporation treated/control in hormone sensitive MCF-7 cell proliferation assay at 10e-5 M or 10e-6 M; type: functional, Homo sapiens
Summary of the method: (§5)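 MCF-7 cells kept two weeks in medium with 5% charcoal-treated calf serum, 37 °C, 5% CO₂. About 2×10⁴ cells per well; compound added next day in 0.1% ethanol, ethanol-only controls, medium changed on day 4. Cells counted on day 7 by Coulter counter; [³H]thymidine 1 μCi/well for 2 h. Mean of six dishes.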

[29] = system: MCF7; experiment: Reduction of cell number of hormone sensitive MCF-7 human breast cancer cells at 10e-5 M
[30] = organism: Rattus norvegicus; experiment: as §4; type: functional; summary of the method: as §2; remark: listed apart in the source
[31] = organism: Rattus norvegicus; experiment: Partial remission of DMBA-induced mammary tumors in rats at 3 mg dose; type: functional; summary of the method: as §2
[32] = system: MCF7; experiment: Percentage cell number change as treated/control in hormone sensitive MCF-7 cell proliferation assay at 10e-6 M or 10e-5 M; type: functional, Homo sapiens; summary of the method: as §5
[33] = system: MCF7; experiment: Inhibition of [3H]thymidine incorporation into hormone sensitive MCF-7 human breast cancer cells at 10e-5 M; type: functional; summary of the method: as §5
[34] = organism: Rattus norvegicus; experiment: Percentage static unchanged DMBA-induced mammary tumors in rats at 3 mg dose (experiment-1); type: functional; summary of the method: as §2
[35] = system: MCF7; experiment: Inhibition of [3H]thymidine incorporation into hormone sensitive MCF-7 human breast cancer cells at 10e-6 M; type: functional; summary of the method: as §5
[36] = organism: Rattus norvegicus; experiment: Initial tumor number in DMBA-induced tumor bearing rats at 3 mg dose (experiment-1); type: functional; summary of the method: as §2
[37] = organism: Rattus norvegicus; experiment: Final tumor number in DMBA-induced tumor bearing rats at 3 mg dose (experiment-1); type: functional; summary of the method: as §2
[38] = organism: Rattus norvegicus; experiment: Percentage progressive DMBA-induced mammary tumors in rats at 3 mg dose (experiment-1); type: functional; summary of the method: as §2
[39] = system: MCF7; experiment: Reduction of cell number of hormone sensitive MCF-7 human breast cancer cells at 10e-6 M
[40] = biological target: T1, Estrogen receptor (Mus musculus); conditions: Uterus
[41] = biological target: T1, Estrogen receptor (Mus musculus); conditions: Uterus; remark: listed apart in the source
[42] = biological target: T1, Estrogen receptor (Mus musculus); conditions: Uterus; remark: listed apart in the source
[43] = biological target: T1, Estrogen receptor (Mus musculus); conditions: Uterus; remark: listed apart in the source

SMILES: CCCCn1c2c(c3ccc(O)cc31)CCc1cc(O)ccc1-2
relative binding affinity (RBA) [1]: 9.5

SMILES: CCn1c2c(c3cc(OC(C)=O)ccc31)CCc1cc(OC(C)=O)ccc1-2
Effect [2]: 19.6
Effect [3]: 49%
Change in tumor area [4]: 230%
Effect [5]: 6%
Effect [6]: 61%
Effect [7]: 15.3
Effect [8]: 18.4
Effect [9]: 10%
No. of tumors [10]: 22
Effect [11]: 23.6
Effect [12]: 9%
No. of new tumors [13]: 21
Effect [14]: 25.4
Change in tumor area [15]: 179%
Effect [16]: 7%
No. of tumors [17]: 24
Effect [18]: 23%
Effect [19]: 35%
No. of new tumors [20]: 24

SMILES: CCn1c2c(c3ccc(OC(C)=O)cc31)CCc1cc(OC(C)=O)ccc1-2
Activity [2]: 29.3
Activity [7]: 20.3
Activity [8]: 45.8
Activity [11]: 43.9

SMILES: CCn1c2c(c3ccc(O)cc31)CCc1ccccc1-2
relative binding affinity (RBA) [1]: 0.8

SMILES: CCn1c2c(c3cc(O)ccc31)CCc1ccccc1-2
relative binding affinity (RBA) [1]: 0.06

SMILES: Cn1c2c(c3ccc(O)cc31)CCc1cc(O)ccc1-2
relative binding affinity (RBA) [1]: 9.6

SMILES: CCn1c2ccc(OC(C)=O)cc2c2ccc3cc(OC(C)=O)ccc3c21
Effect [2]: 13.7
Effect [3]: 70%
Effect [5]: 10%
Median [21]: 493%
Range [21]: -29%
Effect [6]: 59%
Effect [7]: 12
Effect [8]: 14.4
No. of new tumors [22]: 45
Effect [9]: 6%
No. of tumors [10]: 22
Effect [11]: 15.1
Effect [12]: 3%
No. of new tumors [13]: 41
Effect [14]: 18.1
Change of tumor area [23]: 111%
No. of tumors [24]: 23
Effect [16]: 8%
Change of tumor area [25]: 561%
Effect [18]: 25%
Effect [19]: 19%

SMILES: CC/C(=C(\c1ccccc1)c1ccc(OCCN(C)C)cc1)c1ccccc1 [TAMOXIFEN]
Effect [26]: 22%
Change in tumor area [27]: 136%
T/C [28]: 0% and 6%
cell number [29]: 2000
Change in tumor area [30]: -57%
Effect [31]: 7%
T/C [32]: 2% and 12%
Activity [33]: 80
Effect [34]: 27%
Activity [35]: 1850
No. of tumors [36]: 31
No. of new tumors [37]: 24
Effect [38]: 44%
cell number [39]: 4800

SMILES: CCn1c2c(c3cc(O)ccc31)CCc1c(O)cccc1-2
relative binding affinity (RBA) [1]: 1.9

SMILES: CCn1c2c(c3ccc(O)cc31)CCc1c(O)cccc1-2
relative binding affinity (RBA) [1]: 1.3

SMILES: CCn1c2c(c3ccc(O)cc31)CCc1ccc(O)cc1-2
relative binding affinity (RBA) [1]: 9.7

SMILES: CCn1c2cc(OC(C)=O)ccc2c2ccc3cc(OC(C)=O)ccc3c21
Effect [2]: 28.5
Effect [7]: 21.6
Effect [8]: 38.5
Effect [11]: 38.7
Effect [14]: 46

SMILES: C[C@]12CC[C@@H]3c4ccc(O)cc4CC[C@H]3[C@@H]1CCC2=O
Effect [40]: 46.9
Effect [41]: 48.6
Effect [42]: 46.9
Effect [43]: 42.5

SMILES: CCCn1c2c(c3ccc(O)cc31)CCc1cc(O)ccc1-2
relative binding affinity (RBA) [1]: 38

SMILES: CCn1c2c(c3ccc(O)cc31)CCc1cc(O)ccc1-2
relative binding affinity (RBA) [1]: 30

SMILES: CCn1c2c(c3ccccc31)CCc1cc(O)ccc1-2
relative binding affinity (RBA) [1]: 1.8

The next lines start with results.

relative binding affinity (RBA) [1]: 0.33
SMILES: CCn1c2ccccc2c2ccc3cc(O)ccc3c21

relative binding affinity (RBA) [1]: 2.3
SMILES: CCCCn1c2cc(O)ccc2c2ccc3cc(O)ccc3c21

relative binding affinity (RBA) [1]: 0.1
SMILES: CCn1c2ccc(O)cc2c2ccc3c(O)cccc3c21

relative binding affinity (RBA) [1]: 20
SMILES: CCn1c2cc(O)ccc2c2ccc3cc(O)ccc3c21

relative binding affinity (RBA) [1]: 13
SMILES: CCCn1c2cc(O)ccc2c2ccc3cc(O)ccc3c21

relative binding affinity (RBA) [1]: 0.01
SMILES: CCn1c2cc(O)ccc2c2ccc3ccccc3c21

relative binding affinity (RBA) [1]: 3.6
SMILES: CCn1c2cc(O)ccc2c2ccc3ccc(O)cc3c21

relative binding affinity (RBA) [1]: 13
SMILES: CCn1c2c(c3cc(O)ccc31)CCc1cc(O)ccc1-2
cell number [29]: 4600
Activity [33]: 760
Activity [35]: 25840
cell number [39]: 28200

relative binding affinity (RBA) [1]: 6.5
SMILES: CCn1c2ccc(O)cc2c2ccc3cc(O)ccc3c21
cell number [29]: 5200
Activity [33]: 1040
Activity [35]: 26460
cell number [39]: 24100

relative binding affinity (RBA) [1]: 0.08
SMILES: CCn1c2ccc(O)cc2c2ccc3ccc(O)cc3c21

relative binding affinity (RBA) [1]: 9.5
SMILES: Cn1c2cc(O)ccc2c2ccc3cc(O)ccc3c21

relative binding affinity (RBA) [1]: 0.65
SMILES: CCn1c2cc(O)ccc2c2ccc3c(O)cccc3c21

relative binding affinity (RBA) [1]: < 0.01
SMILES: CCn1c2ccc(O)cc2c2ccc3ccccc3c21

relative binding affinity (RBA) [1]: 0.7
SMILES: CCn1c2c(c3cc(O)ccc31)CCc1ccc(O)cc1-2
